9 compounds from ChEMBL document CHEMBL1123352, “Anticonvulsant activity of 2- and 3-aminobenzanilides” (J Med Chem, 1986) can be followed below.

Activity calls are given as the source filed them. No cut-off for these calls is given here.

As a reminder, the ED50 is the dose at which the effect has come halfway, by size or by number of responders. The term TD50 denotes the 50% point of the dose-response relation for the toxic effect studied. Low readings indicate harm at a small dose, high ones harm only at a large dose.

Data set [1] deals with Mus musculus. Kind of data set: Anticonvulsant activity against sc pentylenetetrazole-induced convulsions in mice 4 hr after ip administration of 600 mg/kg; A=Active. The data set is classed as functional, organism-based. Details: dose 600 mg/kg. The method, boiled down: (§1)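 Male Carworth Farms No. 1 mice were dosed ip with compound in 30% PEG 400, at 30–600 mg/kg, and read at 30 min and 4 h. Pentylenetetrazole was given at 85 mg/kg as a 0.5% solution sc in the posterior midline. Protection meant no single episode of clonic spasms lasting at least 5 s over a 30-min observation.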

The subject of data set [2] is Mus musculus. Put plainly: Anticonvulsant activity against maximal electroshock (MES) induced seizures in mice 4 hours after ip administration of 600 mg/kg; A=Active. Details: dose 600 mg/kg. The data set is classed as functional, organism-based. Put shortly:
(§2)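 Male Carworth Farms No. 1 mice were dosed ip with compound in 30% polyethylene glycol 400, at 30, 100 and 300 mg/kg and sometimes 600 mg/kg, and tested 30 min and 4 h later. A drop of 0.9% saline went in the eye, then 60-cycle AC at 50 mA was given for 0.2 s via corneal electrodes. Protection meant abolition of hind limb tonic extension.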
Background: In the maximal electroshock model the usual endpoint is tonic extension of the hind limbs.

Data set [3] has as its system Mus musculus. Put plainly: Anticonvulsant activity against sc pentylenetetrazole-induced convulsions in mice 30 minutes after ip administration of 300 mg/kg; A=Active. The class given is functional, organism-based. Details: dose 300 mg/kg. Put shortly:
as §1

In data set [4] the test system is Mus musculus. Kind of data set: Anticonvulsant activity against maximal electroshock (MES) induced seizures in mice 30 minutes after ip administration of 100 mg/kg; A=Active. The data set is classed as functional, organism-based. Further details: dose 100 mg/kg. The method, boiled down: as §2
Data set [5] deals with Mus musculus. Put plainly: Compound was tested for toxicity by rotarod assay method in mice 4 hours after ip administration of 600 mg/kg; A=Active. The class given is organism-based. To be noted: in vivo. Further details: dose 600 mg/kg, route intraperitoneal. In general terms: The rotarod test checks motor coordination on a turning rod.
In data set [6] the test system is Mus musculus. Put plainly: Compound was tested for toxicity by rotarod assay method in mice 30 min after ip administration of 300 mg/kg; A=Active. To be noted: in vivo, 0.5 h. Further details: dose 300 mg/kg, route intraperitoneal. The data set is classed as organism-based.
For data set [7], the system named is Mus musculus. Put plainly: Compound was tested for toxicity by rotarod assay method in mice 30 min after ip administration of 600 mg/kg; no activity. Details: dose 600 mg/kg, route intraperitoneal. To be noted: in vivo, 0.5 h. The data set is classed as organism-based.
Data set [8] has as its system Mus musculus. Kind of data set: Anticonvulsant activity against maximal electroshock (MES) induced seizures in mice 4 hours after ip administration of 300 mg/kg; A=Active. Details: dose 300 mg/kg. The class given is functional, organism-based. Put shortly:
as §2

In data set [9] the test system is Mus musculus. Put plainly: Anticonvulsant activity against maximal electroshock (MES) induced seizures in mice 30 minutes after ip administration of 300 mg/kg; A=Active. The data set is classed as functional, organism-based. Details: dose 300 mg/kg. Put shortly: as §2
Data set [10] has as its system Mus musculus. Put plainly: Anticonvulsant activity against subcutaneous pentylenetetrazole induced convulsions in mice 30 min after ip administration of 600 mg/kg. The class given is functional, organism-based. Details: dose 600 mg/kg. Put shortly:
as §1

In data set [11] the test system is Mus musculus. Kind of data set: Anticonvulsant activity against subcutaneous pentylenetetrazole induced convulsions in mice 4 hr after ip administration of 600 mg/kg. The class given is functional, organism-based. Details: dose 600 mg/kg. The method, boiled down: as §1
Data set [12] deals with Mus musculus. Kind of data set: Compound was tested for toxicity by rotarod assay method in mice 4 hours after ip administration of 600 mg/kg; NA=No activity. The class given is organism-based. Further details: dose 600 mg/kg, route intraperitoneal. The following applies: in vivo.
Data set [13] relates to Mus musculus. Kind of data set: Compound was tested for toxicity by rotarod assay method in mice 30 min after ip administration of 600 mg/kg; No activity. The data set is classed as organism-based. Further details: dose 600 mg/kg, route intraperitoneal. To be noted: in vivo, 0.5 h.
Data set [14] concerns Mus musculus. Put plainly: Anticonvulsant activity against maximal electroshock (MES) induced seizures in mice 4 hours after ip administration of 600 mg/kg. The data set is classed as functional, organism-based. Details: dose 600 mg/kg. Put shortly:
as §2

Data set [15] concerns Mus musculus. Kind of data set: Anticonvulsant activity against maximal electroshock (MES) induced seizures in mice 30 minutes after ip administration of 600 mg/kg; A=Active. The data set is classed as functional, organism-based. Further details: dose 600 mg/kg. Put shortly: as §2
Data set [16] relates to Mus musculus. Kind of data set: Anticonvulsant activity against sc pentylenetetrazole induced convulsions in mice 30 minutes after ip administration of 600 mg/kg; A=Active. The data set is classed as functional, organism-based. Further details: dose 600 mg/kg. The method, boiled down:
as §1

A short description of data set [17]: Protective index measured as the ratio between TD50 and ED50. The class given is ADME. The following applies: read-out: PI.
The test system of data set [18] is Mus musculus. Put plainly: Anticonvulsant activity against maximal electroshock (MES) induced seizures in mice 30 minutes after ip administration of 30 mg/kg; A=Active. The data set is classed as functional, organism-based. Details: dose 30 mg/kg. The method, boiled down: as §2
Data set [19] concerns Mus musculus. Kind of data set: Compound was tested for toxicity by rotarod assay method in mice 30 min after ip administration of 600 mg/kg; A=Active. The data set is classed as organism-based. Details: dose 600 mg/kg, route intraperitoneal. To be noted: in vivo, 0.5 h.
Data set [20] is filed under the species Mus musculus. Put plainly: Anticonvulsant activity against maximal electroshock (MES)-induced seizures in mice. The data set is classed as functional. The method, boiled down: as §2
Data set [21] in a line: Compound for toxicity by rotarod assay method in mice after administration. The data set is classed as organism-based. The following applies: mouse, in vivo. The method, boiled down:
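Neurologic deficit was tested in male Carworth Farms No. 1 mice 30 min and 4 h after ip dosing in 30% PEG 400, at 30–600 mg/kg. Each mouse was placed on a 1-in.-diameter knurled plastic rod turning at 6 rpm. Toxicity meant failing to stay on the rod for 1 min.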

Data set [22] concerns Mus musculus. Put plainly: Anticonvulsant activity against maximal electroshock (MES) induced seizures in mice 4 hours after ip administration of 100 mg/kg; A=Active. Details: dose 100 mg/kg. The class given is functional, organism-based. Put shortly:
as §2

Data set [23] has as its system Mus musculus. Put plainly: Compound for anticonvulsant activity against maximal electroshock (MES)-induced seizures in mice after administration. The class given is functional. The method, boiled down: as §2
For data set [24], the system named is Mus musculus. Kind of data set: Anticonvulsant activity against sc pentylenetetrazole induced convulsions in mice 4 hr after ip administration of 600 mg/kg; A=Active. The class given is functional, organism-based. Further details: dose 600 mg/kg. The method, boiled down: as §1
The test system of data set [25] is Mus musculus. Kind of data set: Compound for anticonvulsant activity against subcutaneous pentylenetetrazole-induced convulsions in mice after administration. The data set is classed as functional. To be noted: sc. The method, boiled down:
as §1

Data set [26] has as its system Mus musculus. Put plainly: Anticonvulsant activity against sc pentylenetetrazole-induced convulsions in mice 30 minutes after ip administration of 300 mg/kg; Active. Details: dose 300 mg/kg. The data set is classed as functional, organism-based. The method, boiled down: as §1
Data set [27] concerns Mus musculus. Put plainly: Compound was tested for toxicity by rotarod assay method in mice 30 min after ip administration of 300 mg/kg; Active. The data set is classed as organism-based. Details: dose 300 mg/kg, route intraperitoneal. The following applies: in vivo, 0.5 h.

`Cc1cccc(NC(=O)c2cccc(N)c2)c1`: the Anticonvulsant activity entry in the data set on Mus musculus [1], in the data set on Mus musculus [2], in the data set on Mus musculus [3] and in the data set with Mus musculus [4] was “Active” in each case. The Toxicity result in the data set on Mus musculus [5] and with Mus musculus [6] was “Active” each time.

Turning to `Cc1ccc(NC(=O)c2cccc(N)c2)cc1`, the results for the Toxicity entry in the data set with Mus musculus [7] and in the data set on Mus musculus [5] were “Not Active” and “Active”, respectively. In addition, the Anticonvulsant activity entry in the data set on Mus musculus [8] and in the data set with Mus musculus [9] was “Active” in each case. Besides, the Anticonvulsant activity result in the data set on Mus musculus [10] and with Mus musculus [11] was “inactive” throughout.

As to `Cc1ccc(NC(=O)c2cccc(N)c2)cc1C`, the Toxicity entry in the data set on Mus musculus [12] and with Mus musculus [13] was “Not Active” in each case. In addition, the Anticonvulsant activity entry in the data set with Mus musculus [14] and in the data set on Mus musculus [11] was “inactive” in each case. Further, the Anticonvulsant activity entry with Mus musculus [15] and in the data set on Mus musculus [16] was “Active” in each case.

With `Cc1cccc(C)c1NC(=O)c1cccc(N)c1`, the selectivity ratio in data set [17] is 21.1. The Anticonvulsant activity entry in the data set with Mus musculus [18] and with Mus musculus [22] was “Active” throughout. In addition, the Toxicity entry in the data set with Mus musculus [19] and in the data set on Mus musculus [5] was “Active” in each case. Further, the Anticonvulsant activity result in the data set on Mus musculus [10] and in the data set on Mus musculus [11] was “inactive” in each case. In the data set filed under Mus musculus [20], the median effective dose (ED50) was 13.5 mg/kg. For the same compound, the TD50 in data set [21] amounted to 285 mg/kg.

Consider `Cc1cccc(C)c1NC(=O)c1ccc(N)cc1` [AMELTOLIDE], for which the ED50 in the data set on Mus musculus [23] worked out at 2.6 mg/kg.

In the case of `Cc1ccccc1NC(=O)c1cccc(N)c1`, the Anticonvulsant activity result in the data set on Mus musculus [8], with Mus musculus [3] and with Mus musculus [4] was “Active” in each case. In the data set listed under Mus musculus [20], this compound displayed an ED50 of 44.7 mg/kg. Besides, the Toxicity result with Mus musculus [5] and with Mus musculus [6] was “Active” in each case. The same compound returned a TD50 in data set [21] of 109 mg/kg. Besides, the Anticonvulsant activity entry with Mus musculus [11] is “inactive”.

Consider `Nc1cccc(C(=O)Nc2ccccc2)c1`, for which the Anticonvulsant activity result in the data set with Mus musculus [24], in the data set on Mus musculus [8], in the data set on Mus musculus [3] and in the data set on Mus musculus [4] was “Active” each time. In addition, the Toxicity result with Mus musculus [5] and in the data set with Mus musculus [6] was “Active” throughout.

`CCCC(CCC)C(=O)O` [VALPROIC ACID]: the ED50 was determined as 272 mg/kg with Mus musculus [23] and 149 mg/kg in the data set on Mus musculus [25].

Regarding `Cc1cccc(C)c1NC(=O)c1ccccc1N`, the Toxicity entry was “Not Active” in the data set with Mus musculus [12] and “Active” with Mus musculus [27]. In addition, the Anticonvulsant activity entry with Mus musculus [26], with Mus musculus [2] and in the data set on Mus musculus [9] was “Active” each time. The Anticonvulsant activity result in the data set on Mus musculus [11] is “inactive”.
